Screening data: PubChem, The Scripps Research Institute Molecular Screening Center
CHRM4 PAM: human M4 muscarinic receptor positive allosteric modulators, primary screen, CHO-K1 cells, Fluo-8 calcium fluorescence; Muscarinic acetylcholine receptor M4 (Homo sapiens), P08173; CHO-K1 hM4/Gqi5, ACh EC20; 0% = ACh EC20, 100% = maximal ACh; activation, % at 3 µM; 0.4% of 360,000 active;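 active means activation above its plate's cutoff, the mean activation of sample wells plus 3 SD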
Target sequence (P08173 whole entry, looked up): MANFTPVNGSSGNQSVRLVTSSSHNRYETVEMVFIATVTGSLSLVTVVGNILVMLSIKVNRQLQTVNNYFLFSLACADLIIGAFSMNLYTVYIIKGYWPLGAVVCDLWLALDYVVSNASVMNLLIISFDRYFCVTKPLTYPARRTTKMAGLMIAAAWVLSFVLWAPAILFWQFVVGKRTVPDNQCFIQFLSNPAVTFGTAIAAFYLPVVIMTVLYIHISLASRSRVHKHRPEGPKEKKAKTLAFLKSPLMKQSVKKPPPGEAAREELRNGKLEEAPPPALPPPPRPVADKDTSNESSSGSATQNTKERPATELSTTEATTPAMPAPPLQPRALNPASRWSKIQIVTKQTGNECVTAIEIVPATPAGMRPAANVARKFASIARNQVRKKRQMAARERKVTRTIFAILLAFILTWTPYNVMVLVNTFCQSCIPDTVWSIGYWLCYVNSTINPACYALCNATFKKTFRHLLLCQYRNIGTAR
M5 ag: human M5 muscarinic receptor agonists, primary screen, CHO-K1 cells, Fluo-8 calcium fluorescence; Muscarinic acetylcholine receptor M5 (Homo sapiens), P08912; CHO-K1 hM5 cells; 0% DMSO wells, 100% maximal acetylcholine response; activation, % at 3 µM; 0.19% of 360,000 active;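 active means activation above the run's mean over test compounds plus 3 SD, cut at about 23% in these data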;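 further: signal is peak over basal fluorescence ratio across the kinetic read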
M5 PAM: human M5 muscarinic receptor positive allosteric modulators, primary screen, CHO-K1 cells, Fluo-8 calcium fluorescence; CHO-K1 hM5, ACh EC20 PAM; 0% = ACh EC20, 100% = ACh EC100; activation, % at 3 µM; 0.3% of 360,000 active; AID 624038, 2012;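 active means activation above the run cutoff, the mean activation of all test compounds plus 3 SD, cut at about 18% in these data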
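System: CHO-K1 cell line with stable human muscarinic M5 receptor expression | Also added: EC20 acetylcholine as agonist stimulus | Compound: One concentration, 3 µM final (nominal) | Timing: Fluo-8 loading 80 min at 37 °C plus 30 min room temperature | Measured by: Fluo-8 calcium dye fluorescence, kinetic read | Read-out basis: % activation, ACh-normalized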
CHRM4 antagonist: human M4 muscarinic receptor antagonists, primary screen, CHO cells, Fluo-8 calcium fluorescence. CHO-hM4 cells, ACh EC80. inhibition, % at 3 µM. 0.73% of 360,000 active;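 active means inhibition above its plate's cutoff, the mean inhibition of sample wells plus 3 SD, cut at about 27% in these data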;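 further: 0% = acetylcholine EC80 with DMSO and 100% = DMSO without agonist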
CHRM5 antagonist: human M5 muscarinic receptor antagonists, primary screen, CHO cells, Fluo-8 calcium fluorescence | 0.59% of 360,000 active | inhibition, % at 3 µM | CHO-hM5 cells, ACh EC80 | AID 624040, 2012 | Muscarinic acetylcholine receptor M5 (Homo sapiens), P08912;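 active means inhibition above a per-plate cutoff, the mean of that plate's test compounds plus 3 SD, cut at about 27% in these data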;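 further: 0% = acetylcholine EC80 with DMSO and 100% = DMSO without agonist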
M4 ag: human M4 muscarinic receptor agonists, primary screen, CHO-K1 cells, Fluo-8 calcium fluorescence | CHO-K1 hM4/Gqi5; vehicle 0%, full acetylcholine response 100% | Muscarinic acetylcholine receptor M4 (Homo sapiens), P08173 | activation, % at 3 µM | 0.14% of 360,000 active;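 active means activation above the run mean over all test wells plus 3 SD, cut at about 32% in these data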;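 further: peak over basal fluorescence ratio per well then scaled between controls; 0% = DMSO wells and 100% = acetylcholine at EC100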
* marks the source's active call; other numbers are inactive results. In the library only some 1.8% were active in any assay of this set; here they are far more common.

What do the screens show for `O=C(Nc1csc([N+](=O)[O-])c1)Nc1ccccc1Cl`?
CHRM4 PAM: -27; M5 ag: 0; M5 PAM: -35; CHRM4 antagonist: 29*; CHRM5 antagonist: 45*; M4 ag: 25

How did O=C(O)/C=C/C(=O)NCc1ccccn1 do in these assays?
CHRM4 PAM: 7; M5 ag: 1; M5 PAM: 21*; CHRM4 antagonist: -11; CHRM5 antagonist: 1; M4 ag: 1

Results for O=C(COC(=O)C1CCN(c2ccc(C(F)(F)F)cn2)CC1)Nc1cccc(F)c1 ?
CHRM4 PAM: 6; M5 ag: -5; M5 PAM: -15; CHRM4 antagonist: -18; CHRM5 antagonist: 2; M4 ag: 8

What do the screens show for `CC[N+](CC)(CC)CCC(O)(c1ccccc1)C1CCCCC1` (stereo not given)?
CHRM4 PAM: -18; M5 ag: -1; M5 PAM: -18; CHRM4 antagonist: 99*; CHRM5 antagonist: 99*; M4 ag: 2

How did CCOC(=O)c1c(NC(=O)CSc2nnc(-c3ccc(C)cc3)o2)sc(C(C)=O)c1C do in these assays?
CHRM4 PAM: 17; M5 ag: -1; M5 PAM: -5; CHRM4 antagonist: -7; CHRM5 antagonist: 18; M4 ag: 1

What do the screens show for `CC(C)c1ccc(N2C(=O)CSC23C(=O)N2CCCc4cccc3c42)cc1` (stereo not given)?
CHRM4 PAM: -34; M5 ag: -11; M5 PAM: -23; CHRM4 antagonist: 90*; CHRM5 antagonist: 48*; M4 ag: -2

Results for O=C(O)CCC(=O)Nc1sc2c(c1C(=O)Nc1cccc3ccccc13)CCCCC2 ?
CHRM4 PAM: 0; M5 ag: 0; M5 PAM: 1; CHRM4 antagonist: 1; CHRM5 antagonist: 1; M4 ag: 1

How did COc1ccc(C(C)(O)c2nc(-c3ccc(S(C)(=O)=O)cc3)cs2)cc1 (stereo not given) do in these assays?
CHRM4 PAM: 1; M5 ag: 2; M5 PAM: 1; CHRM4 antagonist: 1; CHRM5 antagonist: -5; M4 ag: 3

What do the screens show for `CCN(CC)CCNC(=O)c1ccc(NC(=O)c2cccc(S(=O)(=O)Nc3ccc(C)cc3)c2)cc1`?
CHRM4 PAM: -20; M5 ag: -11; M5 PAM: -19; CHRM4 antagonist: 43*; CHRM5 antagonist: 52*; M4 ag: 1

Results for CCCn1c(NC(=O)CN2C(=O)NC3(CCCC3)C2=O)nc2ccccc21 ?
CHRM4 PAM: 23*; M5 ag: -1; M5 PAM: -2; CHRM4 antagonist: -28; CHRM5 antagonist: -3; M4 ag: 3

How did COC(=O)COc1ccc(S(=O)(=O)NCc2ccncc2)cc1 do in these assays?
CHRM4 PAM: -5; M5 ag: 7; M5 PAM: -17; CHRM4 antagonist: 6; CHRM5 antagonist: 28*; M4 ag: 18

What do the screens show for `COc1cccc(NC(=O)COC(=O)c2ccc(F)cc2F)c1`?
CHRM4 PAM: -3; M5 ag: 2; M5 PAM: 2; CHRM4 antagonist: 3; CHRM5 antagonist: -1; M4 ag: 2

Results for c1ccc(Sc2ccccc2CN2CCCC2)cc1 ?
CHRM4 PAM: -15; M5 ag: -20; M5 PAM: -34; CHRM4 antagonist: 39*; CHRM5 antagonist: 74*; M4 ag: 1

What do the screens show for `CSc1cccc(N2CC(C(=O)Nc3ccccc3N3CCCC3)CC2=O)c1` (stereo not given)?
CHRM4 PAM: 5; M5 ag: -1; M5 PAM: -8; CHRM4 antagonist: 0; CHRM5 antagonist: 2; M4 ag: 11

Results for COc1ccc([C@H]2C[C@@H](O)[C@H](n3cc(COC(=O)c4ccccc4)nn3)CN2C(=O)c2cccs2)cc1 ?
CHRM4 PAM: -5; M5 ag: 0; M5 PAM: -3; CHRM4 antagonist: -2; CHRM5 antagonist: 10; M4 ag: 6

How did CCc1nc2ccc(C(=O)NCc3ccc(OC)cc3)cn2c1N(C)Cc1ccc(OC)cc1 do in these assays?
CHRM4 PAM: -12; M5 ag: -3; M5 PAM: -13; CHRM4 antagonist: 13; CHRM5 antagonist: -1; M4 ag: 6

Results for Cc1cc(CNC[C@H]2O[C@@H](n3cnc4c(N)ncnc43)[C@H](O)[C@@H]2O)no1 ?
CHRM4 PAM: 6; M5 ag: 0; M5 PAM: 0; CHRM4 antagonist: -1; CHRM5 antagonist: 1; M4 ag: 1

What do the screens show for `Cc1cc(C(=O)CSc2nc3ccc(Cl)cc3[nH]2)c(C)n1C`?
CHRM4 PAM: 3; M5 ag: 0; M5 PAM: 2; CHRM4 antagonist: 2; CHRM5 antagonist: 4; M4 ag: 2

What do the screens show for `COC(=O)[C@@]1(Cc2ccccc2)[C@H]2C(=O)N(C)C(=O)[C@H]2[C@H]2CN=C(SCc3ccc(C)cc3)N21`?
CHRM4 PAM: -7; M5 ag: 2; M5 PAM: -4; CHRM4 antagonist: 3; CHRM5 antagonist: 6; M4 ag: 2

What do the screens show for `CN(C)c1ccc(/C=N/NC(=S)NCc2ccccc2)cc1`?
CHRM4 PAM: -4; M5 ag: -5; M5 PAM: -7; CHRM4 antagonist: -9; CHRM5 antagonist: 2; M4 ag: 1

What do the screens show for `O=C(CSc1nc2ccccc2c(=O)n1-c1ccc(F)cc1)Nc1cc(S(=O)(=O)N2CCOCC2)ccc1Cl`?
CHRM4 PAM: -38; M5 ag: 2; M5 PAM: -9; CHRM4 antagonist: 30*; CHRM5 antagonist: 5; M4 ag: 4

Results for Cc1ccc(C(=O)N(Cc2ccccc2)C(C)(C)C)cc1C ?
CHRM4 PAM: -15; M5 ag: -9; M5 PAM: -20; CHRM4 antagonist: 37*; CHRM5 antagonist: 20; M4 ag: -2

What do the screens show for `O=S(=O)(NCCCN1CCOCC1)c1ccc2c(c1)OCCO2`?
CHRM4 PAM: -1; M5 ag: 2; M5 PAM: 22*; CHRM4 antagonist: 3; CHRM5 antagonist: -4; M4 ag: 0

Results for O=C(/C=C/c1ccc(F)cc1)NC(=S)NNC(=O)c1cnccn1 ?
CHRM4 PAM: 13; M5 ag: 2; M5 PAM: 2; CHRM4 antagonist: 30*; CHRM5 antagonist: 0; M4 ag: 1
